Measured values from ChEMBL document CHEMBL1135642, “Synthesis and biological evaluation of 7,8,9,10-tetrahydroimidazo[1,2-c]pyrido[3,4-e]pyrimdin-5(6H)-ones as functionally selective ligands of the benzodiazepine receptor site on the GABA(A) receptor” (J Med Chem, 2002).
Calls of active or inactive are those of the source. The rule behind the calls is not given here.

Key:
Rattus norvegicus [1] = organism: Rattus norvegicus; experiment: Rat behavioral spontaneous Locomotor Activity; Not significant.; format: functional, organism-based
In short: (§1)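 Male Sprague-Dawley rats received the test drug iv in 50% aqueous PEG-400, which also served as the control vehicle. They were then placed in an automated activity monitor, and movement time, total distance and vertical activity were recorded over 15 min. Each drug was compared against vehicle, and NS marks a difference that was not significant.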

[2] = biological target: T1, Gamma-aminobutyric acid receptor subunit alpha-5 (Homo sapiens) (UniProt P31644); experiment: Maximum percent potentiation against gamma-aminobutyric acid (GABA) A receptor, alpha 5; conditions: Xenopus laevis
T1 sequence (whole entry): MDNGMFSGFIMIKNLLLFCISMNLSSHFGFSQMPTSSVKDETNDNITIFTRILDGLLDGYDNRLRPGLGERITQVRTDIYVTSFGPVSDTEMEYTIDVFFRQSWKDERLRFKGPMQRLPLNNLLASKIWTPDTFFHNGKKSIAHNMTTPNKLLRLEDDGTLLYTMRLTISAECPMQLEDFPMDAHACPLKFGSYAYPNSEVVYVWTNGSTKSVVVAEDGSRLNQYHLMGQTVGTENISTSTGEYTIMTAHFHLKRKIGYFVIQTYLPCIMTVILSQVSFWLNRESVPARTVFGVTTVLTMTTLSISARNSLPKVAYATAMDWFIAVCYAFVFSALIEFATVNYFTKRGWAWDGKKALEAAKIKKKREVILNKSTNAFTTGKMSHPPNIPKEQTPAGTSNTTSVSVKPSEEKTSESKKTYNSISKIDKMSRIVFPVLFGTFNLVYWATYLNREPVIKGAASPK
In short: (§2)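 Xenopus laevis oocytes were injected with human cRNA for the α, β and γ subunits needed to express each receptor subtype (α1, α2, α3 or α5). Electrophysiological recording was used to read potentiation, and the effective concentration and maximal percent potentiation were derived from it.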

[3] = biological target: T2, Gamma-aminobutyric acid receptor subunit alpha-2 (Homo sapiens, UniProt P47869); experiment: Effective concentration against gamma-aminobutyric acid (GABA) A receptor, alpha 2; design: species or system Xenopus laevis; in short: as §2
T2 sequence (P47869 whole entry): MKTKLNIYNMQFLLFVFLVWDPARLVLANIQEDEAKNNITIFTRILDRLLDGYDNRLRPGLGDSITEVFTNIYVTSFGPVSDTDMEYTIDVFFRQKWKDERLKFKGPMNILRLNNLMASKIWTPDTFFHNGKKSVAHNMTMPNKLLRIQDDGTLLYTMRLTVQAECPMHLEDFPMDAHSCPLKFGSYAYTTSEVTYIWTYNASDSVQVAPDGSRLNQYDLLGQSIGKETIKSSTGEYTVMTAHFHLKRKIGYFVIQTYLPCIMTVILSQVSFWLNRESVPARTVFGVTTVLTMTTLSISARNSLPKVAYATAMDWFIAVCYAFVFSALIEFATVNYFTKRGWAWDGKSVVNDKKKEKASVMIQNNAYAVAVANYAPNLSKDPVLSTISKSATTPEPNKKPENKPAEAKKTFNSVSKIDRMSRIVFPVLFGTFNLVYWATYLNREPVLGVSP

[4] = biological target: T3, Gamma-aminobutyric acid receptor subunit alpha-1 (Homo sapiens) (UniProt P14867); experiment: Maximum percent potentiation against gamma-aminobutyric acid (GABA) A receptor, alpha 1; conditions: Xenopus laevis; in short: as §2
T3 sequence (whole entry): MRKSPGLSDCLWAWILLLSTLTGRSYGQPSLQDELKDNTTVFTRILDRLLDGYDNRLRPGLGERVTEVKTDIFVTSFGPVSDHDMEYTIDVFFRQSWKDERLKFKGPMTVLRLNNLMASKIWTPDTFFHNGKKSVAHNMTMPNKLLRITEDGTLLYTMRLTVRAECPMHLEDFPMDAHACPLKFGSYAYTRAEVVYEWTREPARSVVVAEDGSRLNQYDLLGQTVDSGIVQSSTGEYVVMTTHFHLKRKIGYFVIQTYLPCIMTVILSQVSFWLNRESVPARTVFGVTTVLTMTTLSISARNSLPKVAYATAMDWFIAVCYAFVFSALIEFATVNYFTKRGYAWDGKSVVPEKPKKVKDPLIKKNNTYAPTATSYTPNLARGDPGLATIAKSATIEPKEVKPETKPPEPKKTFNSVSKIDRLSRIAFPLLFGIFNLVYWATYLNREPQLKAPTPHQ

[5] = biological target: GABA-A receptor; anion channel; experiment: Binding affinity was determined by displacement of [3H]flumazenil from rat cortex homogenates; format: functional
In short: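 Displacement of [3H]flumazenil from rat cortex homogenates. Values are averages (±SD); some analogues were run once as a single set of triplicates. NA means an IC50 was not achieved at the highest dose tested.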

[6] = biological target: T4, Gamma-aminobutyric acid receptor subunit alpha-2 (Homo sapiens) (UniProt P47869); experiment: Maximum percent potentiation against gamma-aminobutyric acid (GABA) A receptor, alpha 2; conditions: Xenopus laevis; in short: as §2
T4 sequence (whole entry): T2 sequence (P47869 whole entry)

[7] = biological target: T5, Gamma-aminobutyric acid receptor subunit alpha-3 (Homo sapiens) (UniProt P34903); experiment: Maximum percent potentiation against gamma-aminobutyric acid (GABA) A receptor, alpha 3; conditions: Xenopus laevis; in short: as §2
T5 sequence (whole entry): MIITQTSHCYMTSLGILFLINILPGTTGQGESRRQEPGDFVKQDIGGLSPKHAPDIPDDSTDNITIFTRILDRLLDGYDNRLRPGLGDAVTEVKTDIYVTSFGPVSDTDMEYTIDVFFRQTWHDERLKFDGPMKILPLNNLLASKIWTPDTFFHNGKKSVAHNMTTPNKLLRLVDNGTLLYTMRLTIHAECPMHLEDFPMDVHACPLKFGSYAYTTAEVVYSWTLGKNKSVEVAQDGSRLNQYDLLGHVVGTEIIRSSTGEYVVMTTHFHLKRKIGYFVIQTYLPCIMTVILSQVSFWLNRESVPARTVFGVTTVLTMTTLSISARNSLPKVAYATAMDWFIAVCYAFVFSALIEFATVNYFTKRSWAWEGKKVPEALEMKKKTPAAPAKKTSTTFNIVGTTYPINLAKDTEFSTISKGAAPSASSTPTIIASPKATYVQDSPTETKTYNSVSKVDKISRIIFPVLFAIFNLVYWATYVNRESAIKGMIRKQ

[8] = biological target: T6, Gamma-aminobutyric acid receptor subunit alpha-1 (Homo sapiens, UniProt P14867); experiment: Effective concentration against gamma-aminobutyric acid (GABA) A receptor, alpha 1; design: species or system Xenopus laevis; in short: as §2
T6 sequence (P14867 whole entry): T3 sequence (whole entry)

[9] = biological target: T7, Gamma-aminobutyric acid receptor subunit alpha-3 (Homo sapiens, UniProt P34903); experiment: Effective concentration against gamma-aminobutyric acid (GABA) A receptor, alpha 3; design: species or system Xenopus laevis; in short: as §2
T7 sequence (P34903 whole entry): T5 sequence (whole entry)

Rattus norvegicus [10] = organism: Rattus norvegicus; experiment: Rat behavioral spontaneous Locomotor Activity; format: functional; in short: as §1
[11] = biological target: GABA-A receptor; anion channel (Rattus norvegicus) (UniProt O09028+P15431+P18506+P18508+P19969+P20236+P23574+P23576+P28471+P28473+P30191+P62813+P63079+P63138+Q91ZM7+Q9ES14); experiment: Binding affinity by displacement of [3H]flumazenil from rat cortex homogenates; Not active; format: functional
In short: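 Displacement of [3H]flumazenil from rat cortex homogenates. […] Values are averages (±SD); some analogues were run once as a single set of triplicates. NA means an IC50 was not achieved at the highest dose tested.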

[12] = biological target: T8, Gamma-aminobutyric acid receptor subunit alpha-5 (Homo sapiens, UniProt P31644); experiment: Effective concentration against Gamma-aminobutyric acid A receptor, alpha 5; design: species or system Xenopus laevis; in short: as §2
T8 sequence (P31644 whole entry): T1 sequence (whole entry)

SMILES	NS (Rattus norvegicus [1])	Activity [2] [%]	EC50 [3] [nM]	Activity [4] [%]	Ki [5] [nM]	Activity [6] [%]	Activity [7] [%]	EC50 [8] [nM]	EC50 [9] [nM]	minimum effective dose on locomotor activity (Rattus norvegicus [10]) [mg/kg]	NA [11]	EC50 [12] [nM]	OMNI med (Rattus norvegicus [10]) [mg/kg]
Oc1nc2c(c3nc(-c4ccccc4F)cn13)CN(Cc1ccncc1)CC2	inactive	0	99	17	0.9	42	58	53	33				
Oc1nc2c(c3nc(-c4cccc(F)c4)cn13)CN(Cc1ccccc1)CC2				92		81				2			
COc1ccc(-c2cn3c(O)nc4c(c3n2)CN(Cc2ccccc2)CC4)cc1				122		142				0.06			
CCC(=O)N1CCc2nc(O)n3cc(-c4ccc(OC)cc4)nc3c2C1											inactive		
CCCCN1CCc2nc(O)n3cc(-c4ccccc4F)nc3c2C1		4	247	70	7.3	86	72	258	394			291	
O=C(c1ccccc1)N1CCc2nc(O)n3cc(-c4cccc(Cl)c4)nc3c2C1											inactive		
Oc1nc2c(c3nc(-c4ccccc4F)cn13)CN(Cc1cccs1)CC2		49	67	50	0.5	54	96	107	367			375	
Cc1ccc(-c2cn3c(O)nc4c(c3n2)CN(Cc2ccccc2)CC4)cc1		17	1180	62	43	94	174	266	3830			650	
O=c1[nH]c2c(c3nc(-c4ccccc4F)cn13)CN(Cc1ccccc1)CC2			20		1.3			18	20			74	
Cc1ccc(-c2nc3ccc(C)cn3c2CC(=O)N(C)C)cc1 [ZOLPIDEM]		< 20		322		291	700					> 3000	0.25
O=c1[nH]c2c(c3nc(-c4ccccc4F)cn13)CN(CC1CCCCC1)CC2			202		0.9			127	213			231	
Oc1nc2c(c3nc(-c4ccccc4F)cn13)CNCC2											inactive		
COc1ccc(-c2cn3c(O)nc4c(c3n2)CN(C(=O)c2ccccc2)CC4)cc1											inactive		
Oc1nc2c(c3nc(-c4ccccc4F)cn13)CN(Cc1cccnc1)CC2		0		29		78	81			0.5			
Cc1nnc2n1-c1ccc(Cl)cc1C(c1ccccc1)=NC2 [ALPRAZOLAM]		206	12	327	3.3	333	774	37	69			10	0.125
CCCCCC(=O)N1CCc2nc(O)n3cc(-c4ccccc4F)nc3c2C1											inactive		
Oc1nc2c(c3nc(-c4ccc(F)cc4)cn13)CN(Cc1ccccc1)CC2				186		155				1			
Oc1nc2c(c3nc(-c4ccccc4F)cn13)CN(CC1CC1)CC2		7	1160	31	30	36	28	135	424			94	
